We go through two compounds from ChEMBL document CHEMBL1127382, “Synthesis of N-acetylglucosamine-modified ara-C and its effect on ovarian cancer cells” (1994).

Common to all, as to format: functional
Experiment [1] concerns G-401. The experiment is described as follows: Tested in vitro against human ovarian cancer cells (G-401) for anticancer activity at dose 10 uM in presence of + beta galactosidase (Cell number 1*10 e-4). A digest of the protocol:
(§1)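 G-401 human ovarian cancer cells seeded at 5 × 10^4 cells/mL in serum-free medium with compound (0–100 μM) plus E. coli β-galactosidase at 1 unit/mL. Cultured 3 days at 37 °C under 5% CO₂. Viable cells were counted by trypan blue exclusion and reported as cell number (×10^-4).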

Experiment [2] concerns G-401. The experiment is described as follows: Tested in vitro against human ovarian cancer cells (G-401) for anticancer activity at dose 0 uM in presence of + beta galactosidase (Cell number 1*10 e-4). The gist of the method:
as §1

The subject of experiment [3] is G-401. The experiment is described as follows: Tested in vitro against human ovarian cancer cells (G-401) for anticancer activity at dose 1 uM (Cell number 1*10 e-4). A digest of the protocol:
(§2)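 G-401 human ovarian cancer cells seeded at 5 × 10^4 cells/mL in serum-free medium, with or without compound at 0–100 μM. Cultured 3 days at 37 °C under 5% CO₂. Living cells were counted by trypan blue dye exclusion and reported as cell number (×10^-4).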

Experiment [4] has as its system G-401. Briefly: Tested in vitro against human ovarian cancer cells (G-401) for anticancer activity at dose 0 uM (Cell number 1*10 e-4). A digest of the protocol: as §2
Experiment [5] concerns G-401. The experiment is described as follows: Tested in vitro against human ovarian cancer cells (G-401) for anticancer activity at dose 100 uM in presence of + beta galactosidase (Cell number 1*10 e-4). A digest of the protocol: as §1
Experiment [6] deals with G-401. The experiment is described as follows: Tested in vitro against human ovarian cancer cells (G-401) for anticancer activity at dose 1 uM in presence of + beta galactosidase (Cell number 1*10 e-4). A digest of the protocol:
as §1

Experiment [7] deals with G-401. Briefly: Tested in vitro against human ovarian cancer cells (G-401) for anticancer activity at dose 10 uM (Cell number 1*10 e-4). A digest of the protocol: as §2
In experiment [8] the test system is G-401. The experiment is described as follows: Tested in vitro against human ovarian cancer cells (G-401) for anticancer activity at dose 100 uM (Cell number 1*10 e-4). The gist of the method: as §2

For `Nc1ccn([C@@H]2O[C@H](CO[C@@H]3O[C@H](CO)[C@H](O)[C@H](O)[C@H]3O)[C@@H](O)[C@@H]2O)c(=O)n1`, the Cell number in experiment [1] is recorded as 6; in experiment [2], 46; in experiment [3], 41; in experiment [4] it was 55; in experiment [5] it was 2; in experiment [6] it was 15. The Cell number in experiment [7] was found to be 38; in experiment [8], 56.
As to `Nc1ccn([C@@H]2O[C@H](CO)[C@@H](O)[C@@H]2O)c(=O)n1` [CYTARABINE], the Cell number in experiment [3] is reported as 0; in experiment [4], 55; in experiment [7], 0; in experiment [8], 0.
